For test [1], the system named is Erythroleukemia cell line. Put plainly: Concentration producing the maximum percentage of benzidine-positive cells after 6-days of continuous exposure in murine leukemia cells. It is filed as functional, cell-based. Particulars: Mus musculus. The essentials: (§1)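 Clone 745A erythroleukemia cells were exposed continuously from seeding (1 × 10^5 cells/mL) to graded twofold concentrations over at least a 10-fold range, in at least two experiments, with a Me2SO (210 mM) positive control. On day 6, hemoglobin-containing cells were stained blue with acid benzidine peroxide and counted by light microscopy. The optimum concentration was averaged across experiments.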

Test [2] deals with Erythroleukemia cell line. Put plainly: Cell growth was measured on day 3, after murine erythroleukemia cells were exposed at a cell concentration of 1*10e5 cells/mL. It is filed as functional, Mus musculus. The essentials:
(§2)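 Friend murine erythroleukemia cells (clone 745A) were grown in DMEM with 15% fetal calf serum at 37 °C in 10% CO2. Agents were given as aqueous, ethanol or acetone solutions at seeding (1 × 10^5 cells/mL) and left on continuously. Cells were counted electronically on day 3 or day 6 and expressed as percentage of control growth. Runs were in duplicate.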

For test [3], the system named is Erythroleukemia cell line. Put plainly: Cell growth was measured on day 6 after murine erythroleukemia cells were exposed at a cell concentration of 1*10e5 cells/mL. It is filed as functional, Mus musculus. The essentials: as §2
Test [4] has as its system Erythroleukemia cell line. The test is described as follows: Percentage of benzidine-positive murine erythroleukemia cells on day 6. The class given is functional, Mus musculus. The essentials: as §1

Regarding `CC(=O)N(C)C`, the Concentration in test [1] was found to be 40 mM. For the same compound, the Cell growth is 32% in test [2] and 21% in test [3]. In test [4], the Benzidine positive cells is given as 84%.

On to `O=C1CCCCCN1` [CAPROLACTAM], for which the Concentration in test [1] was 20 mM. Further, the Cell growth came out at 95% in test [2] and 81% in test [3]. Further, the Benzidine positive cells in test [4] came out at 82%.

Consider `CC(=O)N1CCCC1=O`, for which the Concentration in test [1] came to 20 mM. For the same compound, the Cell growth is recorded as 156% in test [2] and 116% in test [3]. The Benzidine positive cells in test [4] was 73%.

Take `CC(=O)Nc1ccncc1`: the Concentration in test [1] came out at 5 mM. Besides, the Cell growth in test [2] was 37%; in test [3], 60%. The same compound returned a Benzidine positive cells in test [4] of 34%.

As for `CCCCn1ccccc1=O`, the Concentration in test [1] amounted to 1 mM. Also, the Cell growth is recorded as 103% in test [2] and 125% in test [3]. For the same compound, in test [4], the Benzidine positive cells worked out at 76%.

As to `CNC(C)=O`, the Concentration in test [1] turned out to be 40 mM. For the same compound, the results for the Cell growth in test [2] and in test [3] were 121% and 55%, respectively. Further, the Benzidine positive cells in test [4] came out at 90%.

In turn, `CC(C)n1ccccc1=O` came in with a Concentration in test [1] of 2 mM. Further, the figures for the Cell growth in test [2] and in test [3] were 96% and 80%, respectively. For the same compound, in test [4], the Benzidine positive cells was found to be 90%.

The compound `CC(=O)Nc1cccnc1` gave a Concentration in test [1] of 5 mM. For the same compound, the Cell growth in test [2] is recorded as 183%; in test [3] it was 167%. In test [4], this compound registered a Benzidine positive cells of 86%.

Regarding `CNC(=O)c1ccccn1`, the Concentration in test [1] came out at 2 mM. Also, the Cell growth was 50% in test [2] and 80% in test [3]. In test [4], this compound came in with a Benzidine positive cells of 60%.

`O=C(Nc1ccccn1)C(F)(F)F` gave a Concentration in test [1] of 1 mM. Besides, the Cell growth in test [2] is 98%; in test [3], 89%. Moreover, the Benzidine positive cells in test [4] is recorded as 69%.

Regarding `CC(=O)N1CCCCC1`, the Concentration in test [1] was found to be 8 mM. Also, the Cell growth is listed as 50% in test [2] and 138% in test [3]. Further, the Benzidine positive cells in test [4] was 85%.

Regarding `CC(=O)N1CCCCC1=O`, the Concentration in test [1] was determined as 20 mM. Besides, the Cell growth in test [2] came to 170%; in test [3], 74%. In addition, in test [4], the Benzidine positive cells was 86%.

On to `CCn1ccccc1=O`, for which the Concentration in test [1] came out at 4 mM. The Cell growth in test [2] is reported as 78%; in test [3], 79%. In test [4], this compound displayed a Benzidine positive cells of 86%.

As to `O=C(CCl)Nc1ccccn1`, in test [1], the Concentration stood at 2 mM. Moreover, the Cell growth in test [2] was 98%; in test [3] it was 119%. For the same compound, in test [4], the Benzidine positive cells was 83%.

In test [1], `CC(=O)N(c1ccccn1)c1ccccn1` registered a Concentration of 2 mM. The Cell growth in test [2] is given as 74%; in test [3], 85%. In test [4], this compound returned a Benzidine positive cells of 36%.

Consider `O=C(Nc1ccccn1)c1ccccn1`, for which the Concentration in test [1] worked out at 1 mM. The Cell growth in test [2] stood at 35%; in test [3], 50%. The Benzidine positive cells in test [4] amounted to 33%.

Regarding `CNC(=O)c1cccnc1` [NICOTINYL METHYLAMIDE], the Concentration in test [1] was determined as 4 mM. Moreover, the Cell growth in test [2] came out at 94%; in test [3] it was 78%. In test [4], this compound displayed a Benzidine positive cells of 93%.

The compound `CC(=O)Nc1ccccc1` [ACETANILIDE] had a Concentration in test [1] of 4 mM. The Cell growth in test [2] amounted to 75%; in test [3], 65%. The same compound yielded a Benzidine positive cells in test [4] of 71%.

`Cn1ccccc1=O`: the Concentration in test [1] amounted to 4 mM. Besides, the Cell growth in test [2] was 74%; in test [3], 62%. The Benzidine positive cells in test [4] is given as 89%.

On to `Oc1ccccn1`, for which, in test [1], the Concentration is 16 mM. In addition, the values for the Cell growth in test [2] and in test [3] were 114% and 77%, respectively. This compound also showed a Benzidine positive cells in test [4] of 95%.

In the case of `CCN1CCCCC1=O`, the Concentration in test [1] came to 4 mM. In addition, the results for the Cell growth in test [2] and in test [3] were 186% and 84%, respectively. Further, the Benzidine positive cells in test [4] is on record as 87%.

The compound `CCN1CCCCCC1=O` returned a Concentration in test [1] of 4 mM. Besides, the Cell growth in test [2] was found to be 106%; in test [3], 63%. Further, in test [4], the Benzidine positive cells was found to be 96%.

In test [1], `CCCn1ccccc1=O` gave a Concentration of 2 mM. Besides, the Cell growth in test [2] is reported as 112%; in test [3], 129%. Also, in test [4], the Benzidine positive cells is recorded as 82%.

`CN1CCCCC1=O` gave a Concentration in test [1] of 5 mM. In addition, the Cell growth is reported as 97% in test [2] and 69% in test [3]. The Benzidine positive cells in test [4] worked out at 89%.

In turn, `CC(=O)N1CCCC1` displayed a Concentration in test [1] of 4 mM. In addition, the Cell growth came to 54% in test [2] and 99% in test [3]. In test [4], the Benzidine positive cells amounted to 60%.

Take `O=C1CCCCN1`: the Concentration in test [1] is 40 mM. The results for the Cell growth in test [2] and in test [3] were 72% and 67%, respectively. In test [4], this compound came in with a Benzidine positive cells of 64%.

Compound `CC(=O)N1CCCCCC1=O` gave a Concentration in test [1] of 4 mM. In addition, the Cell growth is recorded as 102% in test [2] and 85% in test [3]. Also, the Benzidine positive cells in test [4] is recorded as 53%.

`O=C1CCCN1` [2-PYRROLIDONE] displayed a Concentration in test [1] of 100 mM. Further, the Cell growth in test [2] amounted to 26%; in test [3] it was 100%. In addition, the Benzidine positive cells in test [4] is 89%.

As to `CC(=O)NC1CCCCC1`, the Concentration in test [1] was found to be 4 mM. Besides, the figures for the Cell growth in test [2] and in test [3] were 95% and 150%, respectively. This compound displayed a Benzidine positive cells in test [4] of 92%.

`CC(=O)Nc1ccccn1` came in with a Concentration in test [1] of 2 mM. Moreover, the Cell growth in test [2] is recorded as 144%; in test [3] it was 58%. This compound registered a Benzidine positive cells in test [4] of 85%.

Compound `CCN1CCCC1=O` gave a Concentration in test [1] of 10 mM. Besides, the Cell growth in test [2] came out at 53%; in test [3], 81%. This compound registered a Benzidine positive cells in test [4] of 90%.

`CCCCCCn1ccccc1=O` yielded a Concentration in test [1] of 1 mM. For the same compound, the Cell growth was found to be 101% in test [2] and 75% in test [3]. The Benzidine positive cells in test [4] was 58%.

In test [1], `CN1CCCCCC1=O` showed a Concentration of 2 mM. In addition, the figures for the Cell growth in test [2] and in test [3] were 109% and 68%, respectively. The Benzidine positive cells in test [4] is 90%.

The compound `CN1CCCC1=O` [METHYLPYRROLIDONE] displayed a Concentration in test [1] of 10 mM. Also, the Cell growth in test [2] amounted to 97%; in test [3] it was 83%. In test [4], this compound displayed a Benzidine positive cells of 87%.

`CNC(=O)c1ccccc1` returned a Concentration in test [1] of 1 mM. Besides, the Cell growth in test [2] is on record as 54%; in test [3], 99%. Further, the Benzidine positive cells in test [4] is on record as 62%.
